One assay addresses T1, Human immunodeficiency virus type 1 protease (Human immunodeficiency virus 1, UniProt Q72874). The experiment in a line: (§1) Inhibitory activity against HIV PR in HIV-1 infected CEM-SS cell lines. Type of assay: cell-based.
Conditions: not given
In outline:
(§2)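 Antiviral activity in HIV-1-infected CEM cells, read out by a cell viability assay run to a previously described method. Compounds were tested across a dose range, and the antiviral IC50 was taken from the dose-response curve.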
On to `CC(C)(C)NC(=O)c1ccccc1CC(O)CSc1ccccc1NC(=O)C(C)(C)C` (stereo not drawn), for which the IC50 is greater than 200 µM. As for `CC(C)(C)NC(=O)c1ccccc1SCC(O)c1ccccc1C(=O)NC(C)(C)C` (stereo not drawn), the IC50 was greater than 200 µM. Same read-out and setting: then `CC(C)N1CCC(CC(O)CCc2ccccc2C(=O)NC(C)(C)C)=C(C(=O)NC(C)(C)C)C1` (stereo not drawn), with 70 µM. `CC(C)(C)NC(=O)c1ccccc1C#CC(O)Cc1ccccc1C(=O)NC(C)(C)C` (stereo not drawn) gave an IC50 of 200 µM.

`CC(C)(C)NC(=O)c1ccccc1SCC(O)Cc1ccc2ccccc2c1C(=O)NC(C)(C)C` (stereo not drawn) displayed an IC50 of 25 µM. On the same count and under the same terms, in the case of `CC(C)(C)NC(=O)c1cc(C(C)(C)C)ccc1CCC(O)Cc1ccc(C(C)(C)C)cc1C(=O)NC(C)(C)C` (stereo not drawn) it was 7 µM.

The target in the next assay is Human immunodeficiency virus type 1 protease (Human immunodeficiency virus 1) (UniProt Q72874). The assay can be described thus: Inhibitory activity against HIV PR in HIV-1 infected CEM-SS cell lines; activity @ 200 uM.
Conditions: not given
`CC(C)(C)NC(=O)c1ccccc1/C=C/C(O)Cc1ccccc1C(=O)NC(C)(C)C` (stereo not drawn) returned an inhibition of 40%.

The target is the same in another assay. The assay is described as §1. It counts as cell-based. The settings on record: concentration not given here. In outline: as §2
Turning to `CC(C)(C)NC(=O)c1ccccc1CCC(O)CN1CCCCC1C(=O)NC(C)(C)C` (stereo in doubt; 12), the inhibition came to 35%. On to `CC(C)(C)NC(=O)c1ccccc1CCC(O)CN1CCCCC1C(=O)NC(C)(C)C` (stereo in doubt; 11), for which the inhibition is 20%.

A further assay has as its target T1, Human immunodeficiency virus type 1 protease. The description is as §1.
Conditions: not given
It counts as cell-based.
Regarding `CC(C)(C)NC(=O)c1c(CC[C@@H](O)Cc2ccc3ccccc3c2C(=O)NC(C)(C)C)ccc2ccccc12`, the affinity corresponds to a Ki of 25000 nM.

As to `CC(C)(C)NC(=O)c1ccccc1CC(O)CSc1ccccc1C(=O)NC(C)(C)C` (stereo not drawn), the affinity corresponds to a Ki of 83000 nM. On the same count and under the same terms, in the case of `CC(C)(C)NC(=O)c1c(CCC(O)Cc2ccc3ccccc3c2C(=O)NC(C)(C)C)ccc2ccccc12` (stereo not drawn) it was 1400 nM.

With `CC(C)(C)NC(=O)c1cc(C(C)(C)C)ccc1CCC(O)Cc1ccc2ccccc2c1C(=O)NC(C)(C)C` (stereo not drawn), the inhibition constant Ki was found to be 1200 nM.

As for `CC(C)(C)NC(=O)c1c(CC[C@H](O)Cc2ccc3ccccc3c2C(=O)NC(C)(C)C)ccc2ccccc12`, the affinity corresponds to a Ki of 480 nM. This Ki lies about 2.5-fold lower than the previous one.

In turn, `CC(C)(C)NC(=O)c1ccccc1CCC(O)Cc1ccccc1C(=O)NC(C)(C)C` (stereo not drawn) returned a Ki of 24000 nM. In turn, `CC(C)(C)NC(=O)c1ccccc1CCC(O)Cc1ccc2ccccc2c1C(=O)NC(C)(C)C` (stereo not drawn) showed an inhibition constant Ki of 2200 nM.

Another assay addresses Human immunodeficiency virus type 1 protease (Human immunodeficiency virus 1) (UniProt Q72874). The assay can be described thus: Inhibitory activity against HIV-1 PR in HIV-1 infected CEM-SS cell lines; activity @ 10 uM.
Conditions: not given
As to `CC(C)(C)NC(=O)c1ccccc1CC[C@@H](O)CN1CCC[C@H]1C(=O)NC(C)(C)C`, the inhibition came out at 10%.

The next assay has the same target. The experiment in a line: Inhibitory activity against HIV-1 PR in HIV-1 infected CEM-SS cell lines; activity @ 10 uM. Type of assay: cell-based.
Conditions: not given
On to `CC(C)(C)NC(=O)c1ccccc1CC[C@H](O)CN1CCC[C@H]1C(=O)NC(C)(C)C`, for which the inhibition stood at 10%.

The term IC50 denotes the point on the concentration scale where inhibition reaches its midpoint. Low values mean inhibition by little substance, high ones a need for much substance. The inhibition is the share of the control response that was lost under treatment. A low value points to little suppression. By Ki is commonly meant the dissociation constant of the complex between target and ligand, obtained from inhibition or displacement. Read a high Ki as lower affinity.

Source of the values: ChEMBL document CHEMBL1129728, “Structure-based design and synthesis of substituted 2-butanols as nonpeptidic inhibitors of HIV protease: secondary amide series” (J Med Chem, 1996).
